We go through 4 compounds from ChEMBL document CHEMBL3352210, “Aurones as histone deacetylase inhibitors: identification of key features” (Bioorg Med Chem Lett, 2014).

In general, inhibition refers to the drop in the measured response relative to a control, in per cent. Usually IC50 stands for the point on the concentration scale where inhibition reaches its midpoint. Low values mean greater potency in that assay, high ones weaker potency in that assay.

Data set [1] has as its target T1, Histone deacetylase (Homo sapiens) (UniProt Q13547+O15379+Q9UBN7+Q92769+Q9UQL6+Q8WUI4+Q9BY41+Q96DB2+P56524+Q9UKV0+Q969S8). The data set can be described thus: Inhibition of HDAC in human HeLa cell extract at 100 uM after 15 mins by fluorescence assay. The format is protein assay.
The target of data set [2] is Histone deacetylase. Put plainly: Inhibition of HDAC in human HeLa cell extract after 15 mins by fluorescence assay. Format: protein assay.
The target in data set [3] is Histone deacetylase 1 (Homo sapiens, UniProt Q13547). The data set can be described thus: Inhibition of HDAC1 (unknown origin) after 15 mins by fluorescence assay.
Sequence of Histone deacetylase 1 (Q13547 whole entry): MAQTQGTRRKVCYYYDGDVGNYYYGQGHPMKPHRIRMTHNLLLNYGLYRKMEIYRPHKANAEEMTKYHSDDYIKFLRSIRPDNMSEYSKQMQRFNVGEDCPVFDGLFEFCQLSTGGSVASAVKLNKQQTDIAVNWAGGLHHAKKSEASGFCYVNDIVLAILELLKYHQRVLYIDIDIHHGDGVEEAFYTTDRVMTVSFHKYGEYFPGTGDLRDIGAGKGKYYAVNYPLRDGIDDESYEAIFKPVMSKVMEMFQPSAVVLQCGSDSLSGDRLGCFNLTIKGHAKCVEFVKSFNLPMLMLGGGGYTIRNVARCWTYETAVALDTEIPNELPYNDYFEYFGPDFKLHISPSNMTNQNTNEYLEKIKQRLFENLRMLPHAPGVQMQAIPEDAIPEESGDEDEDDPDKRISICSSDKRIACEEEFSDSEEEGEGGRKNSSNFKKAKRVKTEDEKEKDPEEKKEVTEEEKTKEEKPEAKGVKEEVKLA
The target in data set [4] is Histone deacetylase 2 (Homo sapiens, UniProt Q92769). Put plainly: Inhibition of HDAC2 (unknown origin) after 15 mins by fluorescence assay.
Sequence of Histone deacetylase 2 (Q92769 whole entry): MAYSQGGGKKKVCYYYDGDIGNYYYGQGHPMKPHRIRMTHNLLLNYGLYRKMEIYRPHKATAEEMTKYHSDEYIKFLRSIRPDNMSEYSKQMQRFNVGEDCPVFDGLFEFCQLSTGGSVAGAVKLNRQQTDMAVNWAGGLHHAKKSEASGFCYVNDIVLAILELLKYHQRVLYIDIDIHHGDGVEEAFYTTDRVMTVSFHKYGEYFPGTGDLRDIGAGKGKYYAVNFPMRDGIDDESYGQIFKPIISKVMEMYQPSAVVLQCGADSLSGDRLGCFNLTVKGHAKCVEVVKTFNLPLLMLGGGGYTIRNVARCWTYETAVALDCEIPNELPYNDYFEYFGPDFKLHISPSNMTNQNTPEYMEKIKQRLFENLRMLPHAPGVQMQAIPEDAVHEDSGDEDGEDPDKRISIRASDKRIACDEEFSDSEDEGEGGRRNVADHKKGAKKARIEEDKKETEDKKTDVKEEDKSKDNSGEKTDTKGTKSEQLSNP
Data set [5] deals with T2, Protein deacetylase HDAC6 (Homo sapiens, UniProt Q9UBN7).
T2 sequence (Q9UBN7 whole entry): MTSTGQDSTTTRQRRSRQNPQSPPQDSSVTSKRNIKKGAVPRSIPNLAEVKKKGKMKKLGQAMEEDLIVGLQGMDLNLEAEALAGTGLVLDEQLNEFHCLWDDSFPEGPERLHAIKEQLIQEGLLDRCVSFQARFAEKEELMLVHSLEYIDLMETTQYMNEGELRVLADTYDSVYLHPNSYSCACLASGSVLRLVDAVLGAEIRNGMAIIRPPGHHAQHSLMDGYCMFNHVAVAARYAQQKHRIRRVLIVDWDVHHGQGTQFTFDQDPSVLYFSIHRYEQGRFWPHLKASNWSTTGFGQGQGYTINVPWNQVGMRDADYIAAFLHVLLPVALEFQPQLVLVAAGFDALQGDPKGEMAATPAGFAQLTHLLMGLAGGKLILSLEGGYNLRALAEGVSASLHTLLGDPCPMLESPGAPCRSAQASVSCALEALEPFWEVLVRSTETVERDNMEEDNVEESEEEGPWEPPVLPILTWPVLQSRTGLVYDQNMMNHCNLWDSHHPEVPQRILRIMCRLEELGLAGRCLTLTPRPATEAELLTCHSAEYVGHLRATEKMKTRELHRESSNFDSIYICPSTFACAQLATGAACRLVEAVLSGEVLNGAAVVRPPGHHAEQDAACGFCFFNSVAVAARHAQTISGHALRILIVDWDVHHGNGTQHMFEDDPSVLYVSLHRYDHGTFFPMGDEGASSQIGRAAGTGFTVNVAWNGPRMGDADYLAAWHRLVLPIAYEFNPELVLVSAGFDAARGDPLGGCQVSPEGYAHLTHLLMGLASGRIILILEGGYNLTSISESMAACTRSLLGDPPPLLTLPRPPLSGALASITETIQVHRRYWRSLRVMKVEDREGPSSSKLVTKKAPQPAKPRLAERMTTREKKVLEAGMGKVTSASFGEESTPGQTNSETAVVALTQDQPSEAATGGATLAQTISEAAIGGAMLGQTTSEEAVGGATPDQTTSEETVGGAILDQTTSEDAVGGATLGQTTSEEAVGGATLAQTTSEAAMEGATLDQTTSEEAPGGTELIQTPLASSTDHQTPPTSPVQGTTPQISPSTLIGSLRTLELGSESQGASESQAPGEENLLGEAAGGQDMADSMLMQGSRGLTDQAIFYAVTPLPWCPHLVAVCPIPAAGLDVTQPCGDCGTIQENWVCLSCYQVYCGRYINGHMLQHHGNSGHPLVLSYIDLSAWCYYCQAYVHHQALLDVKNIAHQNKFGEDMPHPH
The data set can be described thus: Inhibition of HDAC6 (unknown origin) after 15 mins by fluorescence assay.

Data set [6] addresses T1, Histone deacetylase (Homo sapiens). The data set can be described thus: Inhibition of HDAC in human MeT-5A cells assessed as hisone H3 acetylation after 16 hrs by BRET assay. The format is cell-based. In short, it runs like this:
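MeT-5A cells transfected with phRluc-C1-BrD and pEYFP-C1 histone H3, then exposed 16 h to increasing doses; BRET signal read as measure of histone H3 acetylation (rise in signal = more acetylation). SAHA used as positive control. Means ± SEM of three independent experiments.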

The nature of data set [7]: Cytotoxicity against human MeT-5A cells after 16 hrs by luciferase reporter gene assay. Format: cell-based. Background: In a reporter assay the amount or activity of a reporter protein is the signal.
A short description of data set [8]: Cytotoxicity against human MCF7 cells assessed as cell viability at 15 uM after 72 hrs by Celltitre-glo assay. The format is cell-based. Conditions: read-out: Activity.
Data set [9] can be described thus: Cytotoxicity against human HepG2 cells assessed as cell viability at 15 uM after 72 hrs by Celltitre-glo assay. Format: cell-based. Conditions: read-out: Activity.
The target of data set [10] is T3, NAD-dependent protein deacetylase sirtuin-2 (Homo sapiens) (UniProt Q8IXJ6).
T3 sequence (whole entry): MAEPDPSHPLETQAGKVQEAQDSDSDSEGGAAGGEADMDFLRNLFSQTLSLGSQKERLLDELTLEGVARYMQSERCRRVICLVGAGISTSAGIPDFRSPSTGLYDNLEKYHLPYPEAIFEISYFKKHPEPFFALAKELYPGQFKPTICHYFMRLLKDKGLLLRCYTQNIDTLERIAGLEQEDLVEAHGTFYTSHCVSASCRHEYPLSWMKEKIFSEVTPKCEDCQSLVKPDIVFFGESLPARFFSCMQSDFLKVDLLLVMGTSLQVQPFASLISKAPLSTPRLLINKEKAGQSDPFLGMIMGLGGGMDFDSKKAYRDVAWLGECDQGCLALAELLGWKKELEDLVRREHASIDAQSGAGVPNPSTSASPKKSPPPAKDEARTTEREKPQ
The data set can be described thus: Modulation of sirtuin 2 (unknown origin) by thermal shift assay. In short, it runs like this:
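Sirtuin 2 modulation tested by thermal shift assay.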

The target of data set [11] is T4, Retinoic acid receptor beta (Homo sapiens) (UniProt P10826).
T4 sequence (whole entry): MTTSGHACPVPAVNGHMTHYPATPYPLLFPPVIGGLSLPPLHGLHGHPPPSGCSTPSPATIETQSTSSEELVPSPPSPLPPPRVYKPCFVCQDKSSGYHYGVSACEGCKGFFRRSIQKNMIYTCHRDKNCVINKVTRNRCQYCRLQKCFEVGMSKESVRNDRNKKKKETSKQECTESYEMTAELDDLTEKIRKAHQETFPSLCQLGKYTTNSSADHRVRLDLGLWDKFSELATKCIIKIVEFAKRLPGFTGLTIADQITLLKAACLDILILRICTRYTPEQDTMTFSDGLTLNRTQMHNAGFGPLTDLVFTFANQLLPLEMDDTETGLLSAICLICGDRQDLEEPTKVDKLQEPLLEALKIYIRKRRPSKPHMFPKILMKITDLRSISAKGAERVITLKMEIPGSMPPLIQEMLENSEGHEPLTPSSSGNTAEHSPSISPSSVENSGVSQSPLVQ
Put plainly: Inhibition of RAR-beta (unknown origin) assessed as change in DNA methylation. The essentials: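 DNA methylation changes assessed by specific PCR for RARb.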

Active and inactive are the calls of the source. The calls are words filed in the database; no cut-off is given here.

Consider `O=C1/C(=C/c2ccc(O)c(O)c2)Oc2ccccc21`, for which the results for the inhibition in [1] and in data set [6] were 100% and “Dose-dependent effect”, respectively. Further, the IC50 in [2] was 8.2 µM; in data set [3], 11.4 µM; in [4], 5.1 µM; in data set [5], 26.9 µM. Further, in data set [7], the Activity entry is “Dose-dependent effect”. For the same compound, the viability at 72 h, 15 µM in data set [8] amounted to 95%; in data set [9] it was 114%. Moreover, the inhibition entry in [10] and in data set [11] was “inactive” throughout.
Turning to `O=C1/C(=C/c2ccc(O)cc2)Oc2ccccc21`, the inhibition in data set [1] is 100%; in data set [6] it was “Dose-dependent effect”. The 50% inhibitory concentration (IC50) was 12.6 µM in data set [2], 129 µM in [3], 100 µM in data set [4] and 136 µM in data set [5]. For the same compound, the Activity entry in [7] is “Dose-dependent effect”. The viability at 72 h, 15 µM in data set [8] worked out at 79%; in [9] it was 100%. Further, the inhibition entry in data set [10] and in data set [11] was “inactive” throughout.
With `O=C1/C(=C/c2ccc(O)c(O)c2)Oc2cc(O)cc(O)c21` [AUREUSIDIN], the inhibition in [1] was 100%; in [6], “Dose-dependent effect”. For the same compound, the IC50 in data set [2] came to 18.5 µM; in [3], 38 µM; in data set [4] it was 38.9 µM; in data set [5], 48.5 µM. Also, the Activity entry in [7] is “Dose-dependent effect”. The viability at 72 h, 15 µM turned out to be 102% in data set [8] and 116% in data set [9]. Besides, the inhibition result in data set [10] and in [11] was “inactive” in each case.
As for `O=C1/C(=C/c2cccc(O)c2O)Oc2ccccc21`, the figures for the inhibition in data set [1] and in data set [6] were 98% and “Dose-dependent effect”, respectively. Moreover, the IC50 was 18.6 µM in [2], 21 µM in data set [3], 16.4 µM in [4] and 26.9 µM in data set [5]. For the same compound, the Activity entry in data set [7] is on record as “Dose-dependent effect”. In addition, the viability at 72 h, 15 µM in data set [8] was determined as 109%; in [9], 113%. Moreover, the inhibition entry in data set [10] and in data set [11] was “inactive” each time.
